Published values of several laboratories.
Target: High affinity nerve growth factor receptor (NTRK1, Homo sapiens, UniProt P04629)

Cn1cc(Cl)c2c(Oc3c(F)cc(Nc4cc(Cl)nc(N)n4)cc3F)ccnc21
remaining binding (cell-free assay, competition with immobilised ligand; 0.1 µM): 74%

CN(C)c1nccc(-c2cnc3ncccn23)n1
remaining binding (binding; 1 µM): 72%

CCS(=O)(=O)c1cc2cc(C[C@@](O)(CC(C)(C)c3ccc(F)cc3C(N)=O)C(F)(F)F)[nH]c2cn1
remaining binding (cell-free assay, competition with immobilised ligand; 1 µM): 74%

C[C@H]1CCN(c2nccc(-c3cnn4ncccc34)n2)C1
remaining binding (binding; 1 µM): 68%

Cc1cnc(Nc2ccc(C(=O)N3CCC(N4CCCC4)CC3)cc2)nc1-c1cc2ccccc2s1
remaining binding (binding, competition with immobilised ligand; 1 µM): 0.3%

O=C(Nc1c[nH]nc1C(=O)NC1CCNCC1)c1cc(F)cc(F)c1
remaining binding (binding, competition with immobilised ligand; 1 µM): 100%

O=S(=O)(NC1CCC(c2cc(F)ccc2F)(S(=O)(=O)c2ccc(Cl)cc2)CC1)C(F)(F)F (stereo not shown)
remaining binding (cell-free assay, competition with immobilised ligand; 1 µM): 76%

COc1cnc(Nc2cccc(S(N)(=O)=O)c2)nc1N1CCN(c2ccccc2)CC1
remaining binding (binding, competition with immobilised ligand; 1 µM): 58%

O=C(NCCCC1CCCCC1)c1ccc(CNC(=O)c2cnn(-c3ccccc3)c2C(F)(F)F)cc1
remaining binding (cell-free assay, competition with immobilised ligand; 0.1 µM): 100%

CC(C)(C)c1ccc(-c2nc(CBr)nn2-c2cccc(O)c2)cc1
remaining binding (cell-free assay, competition with immobilised ligand; 10 µM): 71%

Cc1cnn2ncc(-c3ccnc(N(C)C)n3)c2c1
remaining binding (binding; 1 µM): 80%

Cc1nc(N2CC[C@@H](O)C2)ncc1-c1cc(C(F)(F)F)cc2[nH]ncc12
remaining binding (cell-free assay, competition with immobilised ligand; 1 µM): 56%

N[C@H]1CCN(c2nccc(-c3cnn4ncccc34)n2)C1
remaining binding (binding; 1 µM): 85%

COc1ncc2cc3ccccc3nc2c1C#N
remaining binding (cell-free assay, competition with immobilised ligand; 5 µM): 100%

O=C(NCCCN1CCOCC1)c1ccc(Nc2ncc(Cl)c(-c3ccc(Cl)s3)n2)cc1
remaining binding (binding, competition with immobilised ligand; 1 µM): 17%

Nc1ncc2c(n1)-c1c([nH]c3ccc(C#CC4CC4)cc13)CCCC2
remaining binding (binding, competition with immobilised ligand; 1 µM): 69%
